Test results taken from ChEMBL document CHEMBL1140074, “Aminoacyl-anthraquinone conjugates as telomerase inhibitors: synthesis, biophysical and biological evaluation” (J Med Chem, 2008).

Assays:
[1] = biological target: Telomerase reverse transcriptase (Homo sapiens, UniProt O14746); assay: Inhibition of telomerase in human JR8 cells by TRAP assay; type: cell-based
Procedure, shortened: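 Telomerase source was a CHAPS lysate of exponentially growing JR8 cells (500 ng protein per reaction). Elongation 30 min at 30 °C, then 30 PCR cycles. Products run on 10% PAGE with phosphorimager read-out, in triplicate. Drug levels kept below those inhibiting Taq.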

[2] = tested on: HeLa; assay: Cytotoxicity against human HeLa cells expressing telomerase after 96 hrs by MTT assay; type: functional, cell-based
Procedure, shortened: (§1)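 Cells grown in DMEM with 10% heat-inactivated FCS, penicillin/streptomycin, 37 °C, 5% CO2. Plated at 10000 cells/well and left overnight, then exposed to eight serial dilutions in triplicate for 96 h. MTT added to 0.8 mg/mL final for 2 h, formazan dissolved in DMSO, absorbance read at 540 nm. IC50 from sigmoidal dose-response fits.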

[3] = Cytotoxicity against human 293T cells expressing telomerase after 96 hrs by MTT assay; type: cell-based; conditions: HEK-293T; procedure, shortened: as §1
[4] = biological target: DNA polymerase I, thermostable (Thermus aquaticus, UniProt P19821); assay: Inhibition of Taq polymerase
Sequence of DNA polymerase I, thermostable (P19821 whole entry): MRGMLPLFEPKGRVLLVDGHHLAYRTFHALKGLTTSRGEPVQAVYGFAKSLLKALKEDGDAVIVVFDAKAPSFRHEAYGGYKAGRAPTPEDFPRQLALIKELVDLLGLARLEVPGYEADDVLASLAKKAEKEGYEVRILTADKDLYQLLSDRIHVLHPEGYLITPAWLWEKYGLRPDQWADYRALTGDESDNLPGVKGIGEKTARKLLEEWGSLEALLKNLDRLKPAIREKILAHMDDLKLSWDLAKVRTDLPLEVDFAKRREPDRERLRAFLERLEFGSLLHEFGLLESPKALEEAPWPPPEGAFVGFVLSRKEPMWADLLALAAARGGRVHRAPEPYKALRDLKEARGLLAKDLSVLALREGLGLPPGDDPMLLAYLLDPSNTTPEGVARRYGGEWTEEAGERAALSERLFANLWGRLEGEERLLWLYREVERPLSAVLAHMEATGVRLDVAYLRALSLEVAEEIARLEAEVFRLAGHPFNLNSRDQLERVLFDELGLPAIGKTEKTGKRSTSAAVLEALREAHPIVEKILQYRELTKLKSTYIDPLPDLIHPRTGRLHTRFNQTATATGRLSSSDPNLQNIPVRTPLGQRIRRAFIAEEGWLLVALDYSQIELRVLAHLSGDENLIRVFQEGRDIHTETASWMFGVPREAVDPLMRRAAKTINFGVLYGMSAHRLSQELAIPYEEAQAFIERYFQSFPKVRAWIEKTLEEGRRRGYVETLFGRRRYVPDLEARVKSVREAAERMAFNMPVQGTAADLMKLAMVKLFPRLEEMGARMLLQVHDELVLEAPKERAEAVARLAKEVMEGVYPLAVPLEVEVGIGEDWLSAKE
Procedure, shortened: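 PCR with 2.5 ng pBR322 template and primers Tup/Tdown (0.5 µM) amplifying plasmid bases 906-1064. Compounds tested from 20 nM to 40 µM. Run 25 cycles of 94 °C, 65 °C and 72 °C (30 s each). Products resolved on 2% agarose in TBE and stained with ethidium bromide.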

[5] = organism: Homo sapiens; assay: Binding affinity to human telomeric DNA sequence assessed as stabilization of G-quadruplex at 1 uM by thermal denaturation
Procedure, shortened: (§2)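 Fluorescence melting in a LightCycler of 0.25 µM telomeric oligonucleotide HTS (5'-FAM, 3'-methyl red) in LiP buffer (10 mM LiOH, 50 mM KCl, pH 7.4 with H3PO4). Samples were denatured at 95 °C for 5 min, then cooled and reheated at 0.5 °C/min in 1 °C steps with 2 min equilibration per step. Excitation 488 nm, emission 520 nm. ΔTm was taken relative to ligand-free DNA.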

[6] = organism: Homo sapiens; assay: Binding affinity to human telomeric DNA sequence assessed as stabilization of G-quadruplex at 10 uM by thermal denaturation; procedure, shortened: as §2

Sequence of Telomerase reverse transcriptase (O14746 whole entry): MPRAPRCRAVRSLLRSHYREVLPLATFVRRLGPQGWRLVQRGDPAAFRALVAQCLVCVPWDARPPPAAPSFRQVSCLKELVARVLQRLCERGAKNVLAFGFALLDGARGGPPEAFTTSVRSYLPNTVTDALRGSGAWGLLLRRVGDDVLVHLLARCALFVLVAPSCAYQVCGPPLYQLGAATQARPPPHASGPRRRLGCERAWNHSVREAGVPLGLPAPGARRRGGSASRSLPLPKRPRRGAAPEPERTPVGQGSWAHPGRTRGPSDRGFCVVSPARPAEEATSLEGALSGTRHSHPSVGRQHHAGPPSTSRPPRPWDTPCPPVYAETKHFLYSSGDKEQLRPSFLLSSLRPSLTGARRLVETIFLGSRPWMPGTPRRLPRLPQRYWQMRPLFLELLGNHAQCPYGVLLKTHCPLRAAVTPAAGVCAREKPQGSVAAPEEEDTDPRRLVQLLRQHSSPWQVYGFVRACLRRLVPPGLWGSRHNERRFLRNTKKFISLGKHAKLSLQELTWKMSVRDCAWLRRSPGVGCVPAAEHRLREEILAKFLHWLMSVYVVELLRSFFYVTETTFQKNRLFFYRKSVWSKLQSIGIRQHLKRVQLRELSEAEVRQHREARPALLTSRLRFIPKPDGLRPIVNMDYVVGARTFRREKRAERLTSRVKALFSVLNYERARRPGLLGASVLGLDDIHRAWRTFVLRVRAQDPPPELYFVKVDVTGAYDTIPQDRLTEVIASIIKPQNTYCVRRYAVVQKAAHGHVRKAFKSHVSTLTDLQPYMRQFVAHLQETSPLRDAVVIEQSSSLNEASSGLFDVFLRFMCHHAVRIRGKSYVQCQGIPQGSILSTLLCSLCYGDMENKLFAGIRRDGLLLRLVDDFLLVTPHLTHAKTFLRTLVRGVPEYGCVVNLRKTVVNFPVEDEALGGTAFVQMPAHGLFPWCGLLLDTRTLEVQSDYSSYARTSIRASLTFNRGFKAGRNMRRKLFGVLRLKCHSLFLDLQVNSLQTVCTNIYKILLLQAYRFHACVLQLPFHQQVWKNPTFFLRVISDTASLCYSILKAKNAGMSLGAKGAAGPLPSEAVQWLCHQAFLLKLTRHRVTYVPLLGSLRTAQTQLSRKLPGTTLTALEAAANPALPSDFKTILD

| Structure (SMILES) | EC50 [1] [µM] | EC50 [4] [µM] | ΔTm [5] [°C] | ΔTm [6] [°C] | IC50 [2] [µM] | IC50 [3] [µM] |
| --- | --- | --- | --- | --- | --- | --- |
| NCC(=O)Nc1ccc2c(c1)C(=O)c1ccc(NC(=O)CN)cc1C2=O | 25 | > 40 | 0.1 | 3.6 | 76 | > 100 |
| O=C(CNC(=O)[C@@H]1CCCN1)Nc1ccc2c(c1)C(=O)c1ccc(NC(=O)CNC(=O)[C@@H]3CCCN3)cc1C2=O | 10 | > 40 | 6.1 | 15.6 | 33 | > 100 |
| NCCNC(=O)c1ccc2c(c1)C(=O)c1ccc(C(=O)NCCN)cc1C2=O | 5 | 20 | 2 | 9 | 40 | 86 |
| NCCNC(=O)c1ccc2c(c1)C(=O)c1cc(C(=O)NCCN)ccc1C2=O | 15 | > 40 | 3.3 | 12.9 | 100 | 100 |
| CC[C@H](C)[C@H](N)C(=O)NCC(=O)Nc1ccc2c(c1)C(=O)c1ccc(NC(=O)CNC(=O)[C@@H](N)[C@@H](C)CC)cc1C2=O | 25 | > 40 | 0.8 | 4.3 | 18 | 42 |

The next molecules have a lower EC50 [1] than those just listed; values first:

| EC50 [1] [µM] | EC50 [4] [µM] | ΔTm [5] [°C] | ΔTm [6] [°C] | Structure (SMILES) | IC50 [2] [µM] | IC50 [3] [µM] |
| --- | --- | --- | --- | --- | --- | --- |
| 1.5 | 10 | 5.2 | 16.4 | N=C(N)NCCC[C@H](N)C(=O)NCCNC(=O)c1ccc2c(c1)C(=O)c1ccc(C(=O)NCCNC(=O)[C@@H](N)CCCNC(=N)N)cc1C2=O | 85 | > 100 |
| 1.25 | > 40 | 9.1 | 18.1 | NCCC(=O)Nc1ccc2c(c1)C(=O)c1ccc(NC(=O)CCN)cc1C2=O | > 100 | > 100 |
| 1.2 | 10 | 11.3 | 23.4 | NCCC(=O)Nc1ccc2c(c1)C(=O)c1cc(NC(=O)CCN)ccc1C2=O | 57 | 79 |
| 0.8 | 10 | 6.6 | 17.2 | NCCCC[C@H](N)C(=O)NCCC(=O)Nc1ccc2c(c1)C(=O)c1ccc(NC(=O)CCNC(=O)[C@@H](N)CCCCN)cc1C2=O | 100 | > 100 |
